High-throughput results deposited in PubChem by Sanford-Burnham Center for Chemical Genomics.
A selection: hits, their analogues and other compounds. The true share with any hit is near 0.72%.
hIAP activ – increases human intestinal alkaline phosphatase activity; AID 2524; hit rate 0.16% among 330,000; purified human IAP, CDP-Star luminescence, 30 min; active compounds read high; 1 = vehicle-only enzyme, 0 = enzyme-free background; P09923; activation factor at 10 µM;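 active = activation factor of the enzyme at least 2-fold when tested at 20 µM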
Target sequence (P09923 whole entry, looked up): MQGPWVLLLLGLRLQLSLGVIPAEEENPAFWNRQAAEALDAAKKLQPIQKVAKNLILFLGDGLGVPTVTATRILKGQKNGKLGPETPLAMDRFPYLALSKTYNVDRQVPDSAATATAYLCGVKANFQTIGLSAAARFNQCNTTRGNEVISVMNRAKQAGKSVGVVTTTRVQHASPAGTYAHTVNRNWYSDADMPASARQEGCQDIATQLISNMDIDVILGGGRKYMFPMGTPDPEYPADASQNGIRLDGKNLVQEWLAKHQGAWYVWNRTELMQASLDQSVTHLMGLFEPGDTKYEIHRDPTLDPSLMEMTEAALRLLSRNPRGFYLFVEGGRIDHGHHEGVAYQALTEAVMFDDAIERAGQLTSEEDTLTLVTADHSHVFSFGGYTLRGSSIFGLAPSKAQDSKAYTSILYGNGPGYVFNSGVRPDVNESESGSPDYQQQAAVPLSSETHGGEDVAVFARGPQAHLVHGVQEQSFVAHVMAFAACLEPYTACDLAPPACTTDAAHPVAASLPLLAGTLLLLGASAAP
mIAP activ – increases mouse intestinal alkaline phosphatase activity; activation factor at 10 µM; hit rate 0.24% among 330,000; muIAP, CDP-Star luminescence, 30 min; active compounds read high; 1 = vehicle-only enzyme signal, 0 = enzyme-free wells;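 active = activation factor of at least 2 at 20 µM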
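Assay system: mouse IAP enzyme / Compound: DMSO-dissolved test compounds / Timing: 30 min, room temperature / Measured by: luminescence from enzymatic CDP-Star hydrolysis / Control set: DMSO-only wells, enzyme-free buffer wells as negative control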
mIAP block – blocks mouse intestinal alkaline phosphatase; purified mouse IAP, CDP-Star luminescence, 30 min; inhibition, % at 10 µM; hit rate 0.2% among 330,000;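 active = inhibition of at least 40% at 10 µM in the primary screen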;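 note: plate controls were DMSO with enzyme for no effect and no enzyme wells for full effect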
bIAP act – intestinal alkaline phosphatase (bovine) activation. purified bovine IAP, CDP-star luminescence, 30 min; active compounds read high; fold of DMSO-control signal, blank-subtracted. activation factor at 20 µM. hit rate 0.17% among 200,000. AID 1016;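 active = activation factor of 2 or more at 20 µM, a signal rise over negative controls twice the positive control's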
hIAP block – blocks human intestinal alkaline phosphatase; P09923; purified IAP, CDP-Star luminescence, 30 min; inhibition, % at 10 µM; hit rate 0.12% among 330,000;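 active = inhibition reaching a set limit with compound at 10 µM in the primary screen, cut at about 35% in these data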;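 note: plate controls were DMSO wells with enzyme for no effect and no-enzyme buffer wells for full effect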
bIAP inh – blocks bovine intestinal alkaline phosphatase activity. purified bovine IAP, CDP-star luminescence, 30 min. inhibition, % at 20 µM. 190,000 tested, under 10 active;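 active = over 50% inhibition of intestinal alkaline phosphatase at 20 µM in the single-dose screen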
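Assay system: bovine IAP enzyme; medium: DEA buffer 100 mM, pH 9.8, with MgCl2 1.0 mM, ZnCl2 0.02 mM; doses: 20 µM single dose; incubation: enzyme reaction for 30 min at room temperature; detection: CDP-star luminescence signal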
mIAP inh conf – mouse IAP inhibition confirmation. purified mouse IAP, CDP-Star luminescence, 30 min. hit rate 4.7% among 11,000. shares compounds with mIAP block. inhibition, % at 10 µM;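 active = inhibition of at least 40% at 10 µM in either of the two replicates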;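 note: plate controls were DMSO wells with enzyme for no effect and buffer wells lacking enzyme for full effect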
Active calls of the source: *; i = inactive; / = not tested or not shown.

SMILES	hIAP activ	mIAP activ	mIAP block	bIAP act	hIAP block	bIAP inh	mIAP inh conf
CC1CCCC(C)N1C(=O)/C=C/c1ccc(S(=O)(=O)N2CCOCC2)cc1 (stereo unspecified)	0.99	1.1	-6	/	0	/	/
COc1ccc(N=C2SC(C(N)=O)CC(=O)N2CCc2ccc(OC)c(OC)c2)cc1 (stereo unspecified)	1.2	0.56	44*	0.9	-18	6	50*
CCN(CC)S(=O)(=O)c1cccc(NC(=O)Nc2cccc(C(F)(F)F)c2)c1	1.2	7.4*	i	0.7	-18	34	-357
O=[N+]([O-])c1c(NCc2ccco2)ccc2nonc12	0.86	0.59	41*	/	14	/	51*
CS(=O)(=O)c1ccc(Cl)c(NC(=O)c2cccc(-n3cnnn3)c2)c1	0.94	0.95	5	/	6	/	/
S=C(NCC1CCCO1)Nc1ccc(Cl)c(Cl)c1 (stereo unspecified)	0.98	1.2	-18	0.9	2	10	/
O=C(c1cccc(S(=O)(=O)N2CCCC2)c1)N1CCN(Cc2ccccc2)CC1	1	1.1	-9	/	-2	/	/
Cc1cc(/C=C2\SC(=S)NC2=O)c(C)n1-c1ccccc1	0.86	0.57	43*	/	14	/	48*
C#Cc1cccc(C(=O)N2CCCC(C(=O)c3ccc(OC)cc3C)C2)c1 (stereo unspecified)	1	1	-1	/	-2	/	/
O=C(c1ccc(Cl)cc1)N1CCCCC(Cl)C1=O (stereo unspecified)	1.1	1.1	-13	1.1	-10	-8	/
Cc1ccc(C)c(CN2CCC(CNC(=O)Nc3ccc(C)c(C)c3)CC2)c1	1.3	3.9*	-291	/	-27	/	-121
Cn1cccc1/C=C1\SC(=S)N(Nc2ccccc2)C1=O	1.2	0.6	40*	/	-20	/	50*
CC(=O)Nc1csc2ccccc12	0.99	0.98	2	1	1	-4	/
Cc1nc(N)sc1-c1csc(Nc2cccc(C(=O)O)c2)n1	0.9	0.48	52*	/	10	/	54*
CCOC(=O)/C=C1\SCC(=O)N1CC(=O)Nc1cc(S(=O)(=O)N(C)C)ccc1C	1	1.1	-14	/	-4	/	/
CC(C)CC(=O)Nc1cc2c3c(c1)C(C)C(=O)N3CCC2 (stereo unspecified)	0.97	0.99	1	/	3	/	/
Cc1nc2c3ccccc3nc(NNC(=O)CCC(=O)N3CCN(c4ccc(F)cc4)CC3)n2n1	0.78	0.94	6	/	22	/	/
O=C(/C=C\c1ccco1)NC(=S)Nc1ccccc1O	1.1	0.41	59*	/	-12	/	72*
Cc1cc(Cl)ccc1NC(=S)NCCC(c1ccccc1)c1ccccc1	1.1	3.7*	-266	1.4	-9	-39	-105
COCC1CCCN(C(=O)c2ccc3nc(Cc4cccc(Cl)c4)oc3c2)C1 (stereo unspecified)	1.1	1	-4	/	-8	/	/
CCOc1ccc(NC(=O)Nc2cc(OCC(F)(F)F)cc(OCC(F)(F)F)c2)cc1	0.98	3*	-204	0.7	2	30	-108
CN1C[C@@H]2[C@@H]3C(=O)N(Cc4ccccc4)C(=O)[C@@H]3[C@](C)(C1=O)N2C(=O)c1ccc(Cl)cc1	0.87	0.99	1	/	13	/	/
FC(F)(F)c1cccc(NC(=S)NNC(=S)Nc2ccc(Cl)cc2)c1	0.94	0.88	12	/	6	/	/
Cc1nonc1C(=O)N/N=C/c1ccc(O)c(O)c1	0.9	0.58	42*	1	10	2	41*
CCOc1ccc(CN(C)C(C)C(=O)NCCc2ccc(F)cc2)cc1 (stereo unspecified)	1.1	1	-2	/	-6	/	/
CN(CCO)c1ccc(C=NNc2ccc([N+](=O)[O-])cc2S(=O)(=O)Nc2ccccc2C(=O)O)cc1	0.97	0.54	46*	/	2	/	46*
Cc1ccc(S(=O)(=O)/N=C2/NC(=O)/C(=C\c3ccco3)S2)cc1	0.92	0.6	40*	1	8	2	43*
CC/C(C)=N/Nc1nc2c(c(=O)[nH]c(=O)n2C)n1CCc1ccccc1	1.2	0.59	41*	1	-16	2	47*
Cc1ccccc1NCC(=O)N/N=C/c1c(C)c(C(=O)c2ccc(Cl)cc2)n2ccccc12	0.99	0.82	18	1	1	-3	/
COc1ccccc1[C@H]1C(c2ccc(F)cc2)=NN(c2ccccc2)[C@@H]1CO	/	1.6	-56	/	/	/	/
